Results reported in ChEMBL document CHEMBL2321690, “New betulinic acid derivatives for bevirimat-resistant human immunodeficiency virus type-1” (J Med Chem, 2013).
Activity calls are given as the source filed them. The rule behind the calls is not given here.

Assays:
[1] = test system: Human immunodeficiency virus 1; experiment: Antiviral activity against 0.001 MOI wild type Human immunodeficiency virus 1 NL4-3 infected in human MT4 cells assessed as inhibition of viral replication measured 4 days post infection by ELISA; format: functional, organism-based; settings: Human immunodeficiency virus 1, NL4-3, MT4, 96 h
Procedure, shortened: (§1)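 Mutations introduced into pNL4-3 by site-directed mutagenesis. MT4 cells infected with wild-type NL4-3 or resistant variant at 0.001 TCID50/cell in presence of graded compound concentrations. Supernatant p24 measured by ELISA on day 4 post-infection. IC50 is the concentration reducing p24 by 50%, reported as mean ± SD with the number of tests given per value.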

MT4 = experiment: Cytotoxicity against human MT4 cells for 4 days; format: cell-based; settings: mt4, 96 h
Procedure, shortened: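 MT4 cells cultured with various compound concentrations for 4 days. Viability read by a CytoTox-Glo luminescent cytotoxicity assay. CC50 is the concentration reducing viable cells by 50%.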

[2] = test system: Human immunodeficiency virus 1; experiment: Antiviral activity against 0.001 MOI bevirimat-resistant Human immunodeficiency virus 1 NL4-3 harboring gag V370A mutant infected in human MT4 cells assessed as inhibition of viral replication measured 4 days post infection by ELISA; format: functional, organism-based; settings: Human immunodeficiency virus 1, NL4-3, MT4, 96 h; procedure, shortened: as §1
[3] = test system: Human immunodeficiency virus 1; experiment: Potency index, ratio of bevirimat IC50 to compound IC50 for 0.001 MOI bevirimat-resistant Human immunodeficiency virus 1 NL4-3 harboring gag V370A mutant infected in human MT4 cells; format: functional
[4] = test system: Human immunodeficiency virus 1; experiment: Antiviral activity against 0.001 MOI bevirimat-resistant Human immunodeficiency virus 1 NL4-3 harboring gag V370 deletion mutant infected in human MT4 cells assessed as inhibition of viral replication measured 4 days post infection by ELISA; format: functional, organism-based; settings: Human immunodeficiency virus 1, NL4-3, MT4, 96 h; procedure, shortened: as §1
[5] = test system: Human immunodeficiency virus 1; experiment: Antiviral activity against bevirimat-resistant Human immunodeficiency virus 1 NL4-3 harboring gag V362I mutant infected in human 293T cells assessed as inhibition of CA-SP1 cleavage measured 2 days post infection by Western blotting analysis; format: functional, organism-based
Procedure, shortened: (§2)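 Provirus plasmids (pNL4-3/V370A, pNL4-3/V362I, with pNL4-3 alongside) transfected into 293T cells, and virus produced in presence of compound. Supernatant virus harvested two days after transfection. Western blot with anti-p24 monoclonal antibody (183-H12-5C) to detect accumulation of CA-SP1 (p25), indicating inhibited CA-SP1 cleavage.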

[6] = test system: Human immunodeficiency virus 1; experiment: Antiviral activity against bevirimat-resistant Human immunodeficiency virus 1 NL4-3 harboring gag V370A mutant infected in human 293T cells assessed as inhibition of CA-SP1 cleavage measured 2 days post infection by Western blotting analysis; format: functional, organism-based; procedure, shortened: as §2
COS = experiment: Inhibition of wild type Human immunodeficiency virus 1 NL4-3 envelope glycoprotein gp160-mediated cell-cell fusion between virus-infected monkey COS cells to human TZM-bl cells after 24 hrs by luciferase reporter gene assay; format: cell-based
Procedure, shortened: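 COS cells (1 × 10^6 cells/mL) electroporated (950 µF, 150 V) with vector expressing NL4-3 Env and tat, then cultured one day. Mixed with TZM-bl cells with inhibitor over a 1–10000 nM range. Luciferase (RLU) in fused cells read 24 h after mixing, expressed as % of no-compound fusion. Points are mean ± SD of three tests.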

[7] = test system: Human immunodeficiency virus 1; experiment: Antiviral activity against 0.001 MOI bevirimat-resistant Human immunodeficiency virus 1 NL4-3 harboring gag T371 deletion mutant infected in human MT4 cells assessed as inhibition of viral replication measured 4 days post infection by ELISA; format: functional, organism-based; settings: Human immunodeficiency virus 1, NL4-3, MT4, 96 h; procedure, shortened: as §1
[8] = test system: Human immunodeficiency virus 1; experiment: Antiviral activity against 0.001 MOI bevirimat-resistant Human immunodeficiency virus 1 NL4-3 harboring gag V362I mutant infected in human MT4 cells assessed as inhibition of viral replication measured 4 days post infection by ELISA; format: functional, organism-based; settings: Human immunodeficiency virus 1, NL4-3, MT4, 96 h; procedure, shortened: as §1
[9] = test system: Human immunodeficiency virus 1; experiment: Antiviral activity against wild type Human immunodeficiency virus 1 NL4-3 infected in human 293T cells assessed as inhibition of CA-SP1 cleavage measured 2 days post infection by Western blotting analysis; format: functional, organism-based
Procedure, shortened: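 293T cells transfected with pNL4-3 proviral plasmid and cultured with compounds. Culture supernatant collected 2 days after transfection. Western blot with anti-p24 monoclonal antibody (hybridoma 183-H12-5C) detected CA-SP1 (p25) accumulation, taken as the measure of blocked CA-SP1 cleavage.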

Row | SMILES | IC50 [1] | CC50 (MT4) | IC50 [2] | further results
1 | C=C(C)[C@@H]1CC[C@]2(C(=O)NCCCCCCCCCC(=O)N[C@@H](CCC(N)=O)C(=O)OC)CC[C@]3(C)[C@H](CC[C@@H]4[C@@]5(C)CC[C@H](OC(=O)CC(C)(C)C(=O)O)C(C)(C)[C@@H]5CC[C@]43C)[C@@H]12 | 100 nM | > 10000 nM | 700 nM | –
2 | C=C(C)[C@@H]1CC[C@]2(C(=O)NCCCCCCCCC(=O)N[C@@H](CCC(N)=O)C(=O)OC)CC[C@]3(C)[C@H](CC[C@@H]4[C@@]5(C)CC[C@H](OC(=O)CC(C)(C)C(=O)O)C(C)(C)[C@@H]5CC[C@]43C)[C@@H]12 | 9 nM | > 10000 nM | 160 nM | Ratio IC50 [3]: 20; IC50 [4]: 320 nM; inhibition [5]: Active; inhibition [6]: Active; inhibition (COS): inactive; IC50 [7]: 67 nM; IC50 [8]: 16 nM
3 | C=C(C)[C@@H]1CC[C@]2(C(=O)NCCCCCCC(=O)N[C@@H](CCC(N)=O)C(=O)OC)CC[C@]3(C)[C@H](CC[C@@H]4[C@@]5(C)CC[C@H](OC(=O)CC(C)(C)C(=O)O)C(C)(C)[C@@H]5CC[C@]43C)[C@@H]12 | 50 nM | > 10000 nM | 2460 nM | –
4 | C=C(C)[C@@H]1CC[C@]2(C(=O)NCCCCCCCCNC(=O)[C@H](CCC#N)NC(=O)OC(C)(C)C)CC[C@]3(C)[C@H](CC[C@@H]4[C@@]5(C)CC[C@H](OC(=O)CC(C)(C)C(=O)O)C(C)(C)[C@@H]5CC[C@]43C)[C@@H]12 | 30 nM | > 10000 nM | 330 nM | –
5 | C=C(C)[C@@H]1CC[C@]2(C(=O)NCCCCCCCCC(=O)N[C@@H](CCC(N)=O)C(=O)OC(C)(C)C)CC[C@]3(C)[C@H](CC[C@@H]4[C@@]5(C)CC[C@H](OC(=O)CC(C)(C)C(=O)O)C(C)(C)[C@@H]5CC[C@]43C)[C@@H]12 | 10 nM | > 10000 nM | 810 nM | –
6 | C=C(C)[C@@H]1CC[C@]2(C(=O)NCCCCCCCCNC(=O)[C@H](CCC(N)=O)NC(=O)OC(C)(C)C)CC[C@]3(C)[C@H](CC[C@@H]4[C@@]5(C)CC[C@H](OC(=O)CC(C)(C)C(=O)O)C(C)(C)[C@@H]5CC[C@]43C)[C@@H]12 | 30 nM | > 10000 nM | 360 nM | –
7 | C=C(C)[C@@H]1CC[C@]2(C(=O)NCCCCCCCCCNC(=O)[C@H](CC(N)=O)NC(=O)OC(C)(C)C)CC[C@]3(C)[C@H](CC[C@@H]4[C@@]5(C)CC[C@H](OC(=O)CC(C)(C)C(=O)O)C(C)(C)[C@@H]5CC[C@]43C)[C@@H]12 | 40 nM | 8300 nM | 340 nM | –
8 | C=C(C)[C@@H]1CC[C@]2(C(=O)O)CC[C@]3(C)[C@H](CC[C@@H]4[C@@]5(C)CC[C@H](OC(=O)CC(C)(C)C(=O)O)C(C)(C)[C@@H]5CC[C@]43C)[C@@H]12 [BEVIRIMAT] | 76 nM | > 10000 nM | > 5000 nM | IC50 [4]: > 6800 nM; inhibition [6]: inactive; inhibition [9]: Active; inhibition (COS): inactive; IC50 [7]: > 6800 nM; IC50 [8]: > 6800 nM
9 | C=C(C)[C@@H]1CC[C@]2(C(=O)NCCCCCCCCC(=O)NCC(=O)OC)CC[C@]3(C)[C@H](CC[C@@H]4[C@@]5(C)CC[C@H](OC(=O)CC(C)(C)C(=O)O)C(C)(C)[C@@H]5CC[C@]43C)[C@@H]12 | 10 nM | > 10000 nM | 1510 nM | –
10 | C=C(C)[C@@H]1CC[C@]2(C(=O)NCCCCCCCCCNC(=O)[C@H](CCC(N)=O)NC(=O)OC(C)(C)C)CC[C@]3(C)[C@H](CC[C@@H]4[C@@]5(C)CC[C@H](OC(=O)CC(C)(C)C(=O)O)C(C)(C)[C@@H]5CC[C@]43C)[C@@H]12 | 20 nM | > 10000 nM | 1200 nM | –
11 | C=C(C)[C@@H]1CC[C@]2(C(=O)NCCCCCCCCNC(=O)[C@@H](NC(=O)OC(C)(C)C)C(C)C)CC[C@]3(C)[C@H](CC[C@@H]4[C@@]5(C)CC[C@H](OC(=O)CC(C)(C)C(=O)O)C(C)(C)[C@@H]5CC[C@]43C)[C@@H]12 | 150 nM | > 10000 nM | 330 nM | –
12 | C=C(C)[C@@H]1CC[C@]2(C(=O)NCCCCCCCCC(=O)N[C@@H](CCC(N)=O)C(=O)OCc3ccccc3)CC[C@]3(C)[C@H](CC[C@@H]4[C@@]5(C)CC[C@H](OC(=O)CC(C)(C)C(=O)O)C(C)(C)[C@@H]5CC[C@]43C)[C@@H]12 | 40 nM | > 10000 nM | 2540 nM | –
13 | C=C(C)[C@@H]1CC[C@]2(C(=O)NCCCCCCCCC(=O)N[C@@H](Cc3ccccc3)C(=O)OC)CC[C@]3(C)[C@H](CC[C@@H]4[C@@]5(C)CC[C@H](OC(=O)CC(C)(C)C(=O)O)C(C)(C)[C@@H]5CC[C@]43C)[C@@H]12 | 70 nM | > 10000 nM | 1290 nM | –
14 | C=C(C)[C@@H]1CC[C@]2(C(=O)NCCCCCCCCNC(=O)[C@H](C)NC(=O)OC(C)(C)C)CC[C@]3(C)[C@H](CC[C@@H]4[C@@]5(C)CC[C@H](OC(=O)CC(C)(C)C(=O)O)C(C)(C)[C@@H]5CC[C@]43C)[C@@H]12 | 20 nM | > 10000 nM | 920 nM | –
15 | C=C(C)[C@@H]1CC[C@]2(C(=O)NCCCCCCCNC(=O)[C@H](CCC(N)=O)NC(=O)OC(C)(C)C)CC[C@]3(C)[C@H](CC[C@@H]4[C@@]5(C)CC[C@H](OC(=O)CC(C)(C)C(=O)O)C(C)(C)[C@@H]5CC[C@]43C)[C@@H]12 | 10 nM | > 10000 nM | 2600 nM | –
16 | C=C(C)[C@@H]1CC[C@]2(C(=O)NCCCCCCCCC(=O)N[C@H](C(=O)OC)[C@@H](C)CC)CC[C@]3(C)[C@H](CC[C@@H]4[C@@]5(C)CC[C@H](OC(=O)CC(C)(C)C(=O)O)C(C)(C)[C@@H]5CC[C@]43C)[C@@H]12 | 40 nM | > 10000 nM | 2780 nM | –
17 | C=C(C)[C@@H]1CC[C@]2(C(=O)NCCCCCCCNC(=O)[C@H](C)NC(=O)OC(C)(C)C)CC[C@]3(C)[C@H](CC[C@@H]4[C@@]5(C)CC[C@H](OC(=O)CC(C)(C)C(=O)O)C(C)(C)[C@@H]5CC[C@]43C)[C@@H]12 | 10 nM | 7900 nM | 370 nM | –
18 | C=C(C)[C@@H]1CC[C@]2(C(=O)NCCCCCCCCC(=O)N3CCC[C@H]3C(=O)OC)CC[C@]3(C)[C@H](CC[C@@H]4[C@@]5(C)CC[C@H](OC(=O)CC(C)(C)C(=O)O)C(C)(C)[C@@H]5CC[C@]43C)[C@@H]12 | 100 nM | > 10000 nM | 880 nM | –
19 | C=C(C)[C@@H]1CC[C@]2(C(=O)NCCCCCCCCC(=O)N[C@H](C(=O)OC)C(C)C)CC[C@]3(C)[C@H](CC[C@@H]4[C@@]5(C)CC[C@H](OC(=O)CC(C)(C)C(=O)O)C(C)(C)[C@@H]5CC[C@]43C)[C@@H]12 | 10 nM | > 10000 nM | 1240 nM | –
